In ChEMBL document CHEMBL1139261, “Synthesis and biological evaluation of a series of tangeretin-derived chalcones” (Bioorg Med Chem Lett, 2009):
The source made the active and inactive calls. The rule behind the calls is not given here.

Key:
KB [1] = assay: Growth inhibition of human KB cells […] after 72 hrs by MTS assay; assay type: functional
Method in brief: (§1)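 KB human buccal carcinoma cells incubated with chalcone for 72 h. Growth read by MTS assay and expressed as percent inhibition of cell growth.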

[2] = Inhibition of tubulin assembly at 200 uM
Method in brief: (§2)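 Tubulin assembly followed by the Zavala and Guenard method, with compounds tested at 0.1 mg/ml (about 2 × 10^-4 M). IC50 is expressed as a ratio to the deoxypodophyllotoxin IC50.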

Leishmania donovani = assay: Antileishmanial activity against Leishmania donovani MHOM/ET/1967/HU3 (LV9) promastigotes after 72 hrs by MTT assay; assay type: functional, organism-based
Method in brief: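 Promastigotes of L. donovani LV9 clone (MHOM/ET/67/HU3) exposed to drug for 72 h. Viability read by MTT assay and IC50 derived.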

[3] = Inhibition of tubulin assembly; method in brief: as §2
[4] = Inhibition of tubulin assembly assessed as ratio of IC50 for drug to IC50 for deoxypodophyllotoxin
Leishmania amazonensis = assay: Antileishmanial activity against Leishmania amazonensis LV9 ([…]/M1841) amastigotes infected in mouse macrophage after 30 hrs by MTT assay; assay type: functional, organism-based
Method in brief: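 Intracellular amastigotes of L. amazonensis LV9 (MPROB/BR/1972/M1841), isolated from lesions and purified, grown inside murine macrophages. Compounds incubated with infected macrophages for 30 h. IC50 reported.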

HL-60 [5] = assay: Induction of apoptosis in human HL60 cells assessed as fold activation of caspase 3/7 at 10 uM; assay type: functional
Method in brief: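 HL60 human leukemia cells treated with compound. Caspase 3/7 activity measured with DEVD-AMC substrate and given as fold activation at the optimal compound concentration.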

[6] = Selectivity index, ratio of IC50 for mouse macrophage to IC50 for Leishmania amazonensis LV9 ([…]/M1841) amastigotes
Method in brief: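 Selectivity index is the IC50 for cytotoxicity against murine macrophages divided by the IC50 against L. amazonensis LV9 intracellular amastigotes. Amastigotes were assayed after 30 h incubation of infected macrophages with drug.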

KB [7] = assay: Cytotoxicity against human KB cells; assay type: functional, cell-based; method in brief: as §1
KB [8] = assay: Antiproliferative activity against human KB cells after 72 hrs by MTS assay; assay type: functional, cell-based
HL-60 [9] = assay: Induction of apoptosis in human HL60 cells assessed as fold activation of caspase 3/7 at 100 nM; assay type: functional
Method in brief: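 HL60 human leukemia cells; caspase 3/7 activation measured using DEVD-AMC substrate; reported as fold activation at the optimal compound concentration.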

P388 = assay: Cytotoxicity against mouse P388 cells; assay type: functional, cell-based

inhibition [2] [%]	SMILES	inhibition (INH) (KB [1]) [%]	IC50 (Leishmania donovani) [µM]	IC50 [3] [µM]	Ratio IC50 [4]	Activity (Leishmania amazonensis)	also measured
< 30	COc1ccc(/C=C/C(=O)c2c(OC)c(OC)c(OC)c(OC)c2OC)cc1N	29	–	–	–	–	–
–	COc1ccc(/C=C/C(=O)c2c(O)c(OC)c(OC)c(OC)c2OC)cc1N	40	44	14	4.1	inactive	fold change (FC) (HL-60 [5]): 2.9
–	COc1cc(C(=O)/C=C/c2cccc([N+](=O)[O-])c2)cc(OC)c1OC	29	0.4	–	–	–	Ratio IC50 [6]: 2.8; IC50 (Leishmania amazonensis): 26 µM
–	COc1c(O)c(OC)c(C(=O)/C=C/c2ccccc2)c(O)c1OC [PEDICIN]	–	–	300	–	–	IC50 (KB [7]): 21.2 µM
–	COc1ccc(/C=C/C(=O)c2c(O)c(OC)c(OC)c(OC)c2OC)cc1O	49	25	13	3.8	inactive	fold change (FC) (HL-60 [5]): 3.2
< 30	COc1ccc(/C=C/C(=O)c2c(O)c(OC)c(OC)c(OC)c2OC)cc1[N+](=O)[O-]	43	5.3	–	–	inactive	fold change (FC) (HL-60 [5]): 1.2
–	COc1ccc(/C=C/C(=O)c2cc(OC)c(OC)c(OC)c2)cc1O	100	–	4.3	1.3	–	IC50 (KB [8]): 0.017 µM; fold change (FC) (HL-60 [9]): 3.6
–	COc1c(O)c(OC)c(OC)c(C(=O)/C=C/c2ccccc2)c1O [ISODIDYMOCARPIN]	–	–	–	–	–	IC50 (P388): 11.1 µM
–	COc1ccc(/C=C/C(=O)c2cc(OC)c(OC)c(OC)c2)cc1N	100	–	3.7	1	–	IC50 (KB [8]): 0.031 µM; fold change (FC) (HL-60 [9]): 3.6
< 30	COc1ccc(/C=C/C(=O)c2c(OC)c(OC)c(OC)c(OC)c2OC)cc1O	22	20	–	–	–	–
–	COc1c(O)c(C(=O)/C=C/c2cccc([N+](=O)[O-])c2)c(OC)c(OC)c1OC	31	4.4	–	–	–	Ratio IC50 [6]: 2.5; IC50 (Leishmania amazonensis): 26 µM
< 30	COc1ccc(/C=C/C(=O)c2c(OC)c(OC)c(OC)c(OC)c2OC)cc1[N+](=O)[O-]	19	–	–	–	–	–
–	COc1ccc(/C=C/C(=O)c2cc(OC)c(OC)c(OC)c2)cc1[N+](=O)[O-]	44	2.8	–	–	inactive	–
